# An excerpt weighted towards active compounds, which were near 3.7% of everything screened.
# E-sel inducer = E-selectin induction on HUVECs; 260,000 compounds, 0.37% hits; HUVEC E-selectin immunofluorescence imaging; normalized: neutral wells 0, TNF-alpha wells 100; activation, % at 7.58 µM; AID 686992;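 active = mean E-selectin-positive cell signal at least 10% of the positive control, reached in at least 60% of replicates, without over 20% cell loss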
#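 material = human umbilical vein endothelial cells (HUVEC), E-selectin induction | quantity = 3,000 cells/well | medium = EGM-2 growth medium on 0.1% gelatin-coated wells | technique = immunofluorescence imaging | read-out basis = % PE-positive cells | control set = TNF-alpha positive control, DMSO neutral control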
# CFTR F508del cor = correctors of CFTR F508del function in bronchial epithelial cells | CFBE cells, YFP halide quenching; stimulated with forskolin plus potentiator P3; % fluorescence drop versus neutral controls | activity (quench increase), % at 7.58 µM | 350,000 compounds, 0.36% hits | AID 720511;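 active = mean added fluorescence quench of at least 8% versus neutral control, with both replicates also reaching 8%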;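 also: cells transiently co-express mutant CFTR-F508del with the halide-sensitive YFP; corrector assay measuring rescue of mutant channel to the surface after 24 h compound exposure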
# FGF22 binding = FGF22 (human) thermal shift binding; Q9HCT0; activity (Tm shift, normalised), % at 9.99 µM; 340,000 compounds, 1.5% hits; recombinant FGF22 thermal shift, SYPRO orange fluorescence; percent of sucrose octasulfate shift, DMSO zero;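 active = mean Tm shift, scaled 0 neutral to 100 positive control, at about 1.3% or above, every replicate too, limit read from the data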
# Target sequence (Q9HCT0 whole entry, looked up): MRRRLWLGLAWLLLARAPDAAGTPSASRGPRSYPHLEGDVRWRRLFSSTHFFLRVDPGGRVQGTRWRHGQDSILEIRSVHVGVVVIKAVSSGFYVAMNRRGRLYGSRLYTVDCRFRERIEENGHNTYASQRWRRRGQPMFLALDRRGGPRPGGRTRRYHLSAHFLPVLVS
# DENV2 CPE rescue = protects cells from dengue virus 2 cytopathic effect; DENV2-infected cells, cytopathic effect rescue, plate reader; CPE inhibition, % at 9.99 µM; 350,000 compounds, 1.7% hits; AID 651640; in the data active = CPE inhibition above about 20%, passing the limit was not always enough; tested in BHK-21 cells
# ERAP1 HTS inh = inhibitors of human ERAP1 aminopeptidase. Q9NZ08. recombinant ERAP1, Leu-AMC fluorescence, 60 min. inhibition, % at 10.7 µM. 340,000 compounds, 0.15% hits. AID 652197;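 active = mean replicate inhibition of at least 30%, or all replicates individually reaching that 30% level; inactive = mean below 30% and not every replicate reaching it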
# Hits are given with their value; 0 = inactive; ? = inconclusive; - = no result given.
SMILES,E-sel inducer,CFTR F508del cor,FGF22 binding,DENV2 CPE rescue,ERAP1 HTS inh
C[C@H]1CN([C@@H](C)CO)C(=O)c2cccc(NC(=O)C3CC3)c2O[C@@H]1CN(C)C,0,0,0,23.3,0
C[C@H]1CN([C@@H](C)CO)C(=O)c2cc(NC(=O)CCC(F)(F)F)ccc2O[C@H]1CN(C)S(=O)(=O)c1cccs1,0,0,0,0,0
CCN(CC)CCOC(c1ccccc1)c1ccc(C)cc1 (stereo not drawn),-,-,0,0,0
C[C@@H]1CCCCO[C@H](CN(C)C(=O)NC2CCCCC2)[C@H](C)CN([C@H](C)CO)C(=O)c2cc(NC(=O)Nc3ccc(C(F)(F)F)cc3)ccc2O1,0,0,0,31,0
FC(F)(F)c1ccccc1NC(=S)NC1CCN(Cc2ccccc2)CC1,-,0,44,?,0
CCCNC(=O)C[C@H]1CC[C@H]2[C@@H](COc3ccc(NC(=O)NCC)cc3C(=O)N2C)O1,0,0,0,0,0
COC(=O)c1cc2c(=O)c3ccccc3oc2nc1C,-,0,0,0,0
S=C(Nc1ccccc1Cl)NC1CCN(Cc2ccccc2)CC1,0,-,-,-,-
COc1ccc(CC(=O)OC(C)CN2CCCCC2)cc1 (stereo not drawn),-,0,43.4,0,0
Cc1noc(C)c1NC(=O)Nc1cccc2c1O[C@@H](CN(C)S(=O)(=O)c1ccccc1)[C@H](C)CN([C@H](C)CO)C2=O,0,0,-,-,-
Cc1n(N)c2ccccc2[n+]1CC(=O)c1ccccc1,0,0,43,0,0
S=C(Nc1ccc(Cl)cc1)N1CCN(Cc2ccccc2)CC1,-,0,0,0,0
COC(=O)C[C@@H]1C=C[C@H](NS(=O)(=O)c2ccccc2F)[C@@H](CO)O1,0,0,0,0,0
O=c1c2ccccc2ncn1Cc1cccc2ccccc12,0,0,43,0,0
CCOc1ccc(C(=O)NNC(=O)CCNC(=O)c2ccc(Br)cc2)cc1OC,0,21,0,0,0
C[C@@H]1CN([C@@H](C)CO)C(=O)Cc2cc(NS(=O)(=O)c3ccc(Cl)cc3)ccc2O[C@@H]1CN(C)C(=O)NC1CCCCC1,0,0,0,0,0
Cc1noc(C)c1NC(=O)N(C)C[C@H]1Oc2c(NC(=O)c3ccc(-c4nccs4)cc3)cccc2C(=O)N([C@H](C)CO)C[C@H]1C,-,0,0,0,0
CN(C)c1ccc(C=c2c3ccccc3n3c2cc(-c2ccccc2)[n+]3C)cc1,140,0,0,0,0
C[C@H]1CN([C@@H](C)CO)S(=O)(=O)c2ccc(C#Cc3ccc(F)cc3)cc2O[C@@H]1CN(C)C(=O)NC1CCCCC1,0,0,0,0,0
CC(=O)N1CC2(C1)[C@H](c1ccccc1)[C@@H](CO)N2CC1CCOCC1,0,0,0,61,0
O=C(C1=C[C@@H](C2CCCCC2)C[C@@H](OCc2ccc(CO)cc2)O1)N1CCOCC1,0,0,0,0,0
Cc1cc(NC(=O)COC(=O)[C@@H](NS(=O)(=O)c2ccccc2)C(C)C)no1,-,0,43,0,0
CC(=O)N1CC2(C1)[C@@H](c1ccccc1)[C@@H](CO)N2CC1CCOCC1,0,0,0,22,0
C[C@@H]1CN([C@H](C)CO)C(=O)Cc2cc(NC(=O)Nc3ccc(F)cc3)ccc2O[C@H]1CN(C)Cc1ccncc1,-,0,0,0,0
CCOC(=O)c1c(-c2ccc(OC)cc2)csc1/N=C/N(C)C,0,-,0,0,0
CCC(=O)N1CC(=O)N2[C@H](CO)[C@H](c3ccc(C#CCc4ccccc4)cc3)[C@@H]2C1,0,0,-,0,0
CN(C)S(=O)(=O)c1cccc(NC(=O)CSc2nc3ccccc3[nH]2)c1,-,0,0,0,0
CCCCCCCCN1C(=O)[C@H](CC(=O)NCCCCc2ccccc2)C[C@@]2(C(=O)OC)CC(C)(C)CC=C12,0,0,0,35.0,0
N#C[C@H]1[C@H](c2ccccc2C2=CCCCC2)[C@@H](CO)N1S(=O)(=O)c1cccc(F)c1,0,0,-,31,0

# Screening data as filed in PubChem BioAssay.
